Data from ChEMBL document CHEMBL1150328, “Acetic acid aldose reductase inhibitors bearing a five-membered heterocyclic core with potent topical activity in a visual impairment rat model” (J Med Chem, 2008).
Active and inactive are the calls of the source. The rule behind the calls is not given here.

What was measured:
[1] = (§1) Inhibition of ALR2 in Sprague-Dawley rat lens by spectrophotometry; format: tissue-based, Lens of camera-type eye
In short: (§2)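 Rat lens extract, ammonium sulfate fractionated and dialyzed. 30 °C, 0.1 M sodium phosphate pH 6.2 with 0.25 mL 10 mM D,L-glyceraldehyde and 0.25 mL 0.104 mM NADPH in 1 mL total. Preincubated 10 min without substrate, then read 5 min at 340 nm against a substrate-free blank. Screened at 10^-4 M, then 10^-5 to 10^-8 M. IC50 by linear regression of log-dose curve, ≥4 concentrations.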

[2] = Inhibition of ALR1 in Sprague-Dawley rat kidney by spectrophotometry; format: tissue-based
In short: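 Rat kidney enzyme from 3 vol 10 mM sodium phosphate pH 7.2 homogenate (0.25 M sucrose, EDTA, β-mercaptoethanol), 40-75% ammonium sulfate cut, dialyzed. 37 °C, 0.25 mL 20 mM sodium D-glucuronate, 0.25 mL 0.12 mM NADPH, 0.1 M phosphate pH 7.2, 1 mL total. NADPH oxidation followed at 340 nm against a substrate-free blank.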

Rattus norvegicus [3] = organism: Rattus norvegicus; test: as §1; format: tissue-based; settings: Lens of camera-type eye; in short: as §2
Rattus norvegicus [4] = organism: Rattus norvegicus; test: Inhibition of ALR2 in Sprague-Dawley rat lens at >100 uM by spectrophotometry; format: tissue-based; settings: Lens of camera-type eye; in short: as §2
Rattus norvegicus [5] = test: Prevention of cataract development in severely galactosemic Sprague-Dawley Albino rat assessed as lens opacification administered four timely daily as 3% eye-drop solution in precorneal region for 15 days by slit-lamp microscopy; format: functional, organism-based; settings: Lens of camera-type eye
Rattus norvegicus [6] = test: Prevention of cataract development in severely galactosemic Sprague-Dawley Albino rat assessed as lens opacification administered four timely daily as 3% eye-drop solution in precorneal region for 21 days by slit-lamp microscopy; format: functional, organism-based; settings: Lens of camera-type eye
In short: (§3)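 Sprague-Dawley rats, 45-55 g, on 50% D-galactose chow, 15 per group. Both eyes dosed four times daily with 3% eye-drops or vehicle, starting one day before the diet switch. Lenses examined by slit-lamp after 1% atropine dilation at baseline and days 6, 8, 10, 14, 21. Graded stages 0-4, animals per stage counted, Mann-Whitney U-test.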

Rattus norvegicus [7] = test: Prevention of cataract development in severely galactosemic Sprague-Dawley Albino rat assessed as lens opacification administered four timely daily as 3% eye-drop solution in precorneal region for 13 days by slit-lamp microscopy; format: functional, organism-based; settings: Lens of camera-type eye
Rattus norvegicus [8] = test: Prevention of cataract development in severely galactosemic Sprague-Dawley Albino rat assessed as lens opacification administered four timely daily as 3% eye-drop solution in precorneal region for 18 days by slit-lamp microscopy; format: functional, organism-based; settings: Lens of camera-type eye
Rattus norvegicus [9] = test: Prevention of cataract development in severely galactosemic Sprague-Dawley Albino rat administered four timely daily as 3% eye-drop solution in precorneal region for 21 days; format: functional, organism-based; in short: as §3
Rattus norvegicus [10] = test: Prevention of cataract development in severely galactosemic Sprague-Dawley Albino rat assessed as lens opacification administered four timely daily as 3% eye-drop solution in precorneal region for 12 days by slit-lamp microscopy; format: functional, organism-based; settings: Lens of camera-type eye
Rattus norvegicus [11] = test: Prevention of cataract development in severely galactosemic Sprague-Dawley Albino rat assessed as lens opacification administered four timely daily as 3% eye-drop solution in precorneal region for 14 days by slit-lamp microscopy; format: functional, organism-based; settings: Lens of camera-type eye; in short: as §3
Rattus norvegicus [12] = test: Prevention of cataract development in severely galactosemic Sprague-Dawley Albino rat assessed as lens opacification administered four timely daily as 3% eye-drop solution in precorneal region for 17 days by slit-lamp microscopy; format: functional, organism-based; settings: Lens of camera-type eye
Rattus norvegicus [13] = test: Prevention of cataract development in severely galactosemic Sprague-Dawley Albino rat assessed as lens opacification administered four timely daily as 3% eye-drop solution in precorneal region for 11 days by slit-lamp microscopy; format: functional, organism-based; settings: Lens of camera-type eye
Rattus norvegicus [14] = test: Prevention of cataract development in severely galactosemic Sprague-Dawley Albino rat assessed as lens opacification administered four timely daily as 3% eye-drop solution in precorneal region for 16 days by slit-lamp microscopy; format: functional, organism-based; settings: Lens of camera-type eye
Rattus norvegicus [15] = test: Prevention of cataract development in severely galactosemic Sprague-Dawley Albino rat assessed as lens opacification administered four timely daily as 3% eye-drop solution in precorneal region for 20 days by slit-lamp microscopy; format: functional, organism-based; settings: Lens of camera-type eye
Rattus norvegicus [16] = test: Prevention of cataract development in severely galactosemic Sprague-Dawley Albino rat assessed as lens opacification administered four timely daily as 3% eye-drop solution in precorneal region for 19 days by slit-lamp microscopy; format: functional, organism-based; settings: Lens of camera-type eye

| SMILES | IC50 [1] [nM] | IC50 [2] [µM] | other results |
| --- | --- | --- | --- |
| O=C(O)Cc1nc(Cc2ccc(C(F)(F)F)cc2)no1 | 6300 | > 10 |  |
| COc1ccc(Cc2noc(CC(=O)O)n2)cc1 | 8180 | > 10 |  |
| Cc1ccc(-c2nc(CC(=O)O)co2)cc1 |  |  | Activity (Rattus norvegicus [3]): inactive; Activity (Rattus norvegicus [4]): Active |
| O=C(O)Cc1coc(-c2ccccc2)n1 |  |  | Activity (Rattus norvegicus [3]): inactive; Activity (Rattus norvegicus [4]): Active |
| O=C(O)Cc1nc(Cc2ccc(F)cc2)no1 | 21700 | > 10 |  |
| O=C(O)Cc1coc(-c2ccc(F)cc2)n1 |  |  | Activity (Rattus norvegicus [3]): inactive; Activity (Rattus norvegicus [4]): Active |
| O=C(O)Cc1nc(-c2ccc(F)cc2)no1 | 8430 | > 10 |  |
| Cc1ccc(-c2noc(CC(=O)O)n2)cc1 | 2500 | > 10 |  |
| O=C(O)Cc1nc(-c2ccccc2)no1 | 3330 | > 10 |  |
| Cc1ccc(Cc2noc(CC(=O)O)n2)cc1 | 5290 | > 10 |  |
| COc1ccc(-c2nc(CC(=O)O)co2)cc1 | 54800 |  |  |
| O=C(O)Cc1nc(-c2ccc(Br)cc2F)no1 | 2000 | > 10 |  |
| O=C(O)Cc1nc(Cc2ccccc2)no1 | 28400 | > 10 |  |
| O=C(O)Cc1nc(Cc2ccc(Cl)cc2)no1 | 5110 | > 10 |  |
| O=C(O)Cc1nc(-c2ccc(Cl)cc2)no1 | 3950 | > 10 |  |

Second part, led by results:

| IC50 [1] [nM] | IC50 [2] [µM] | SMILES | other results |
| --- | --- | --- | --- |
| 690 | > 10 | O=C(O)Cc1nc(-c2ccc(Br)cc2)no1 |  |
| 270 | > 10 | COc1ccc(-c2noc(CC(=O)O)n2)cc1 | Activity (Rattus norvegicus [5]): Active; Activity (Rattus norvegicus [6]): Active; Activity (Rattus norvegicus [7]): Active; Activity (Rattus norvegicus [8]): Active; Activity (Rattus norvegicus [9]): Active; Activity (Rattus norvegicus [10]): Active; Activity (Rattus norvegicus [11]): Active; Activity (Rattus norvegicus [12]): Active; Activity (Rattus norvegicus [13]): Active; Activity (Rattus norvegicus [14]): Active |
| 710 | > 10 | O=C(O)Cc1nc(-c2cccc([N+](=O)[O-])c2)no1 |  |
| 1080 | > 10 | O=C(O)Cc1nc(-c2ccc(C(F)(F)F)cc2)no1 |  |
| 360 | > 10 | O=C(O)Cc1nc(Cc2ccc(Br)cc2F)no1 |  |
| 1660 | > 10 | O=C(O)Cc1nc(Cc2ccc(Br)cc2)no1 |  |
| 50 | > 10 | COc1ccc2c(C(=S)N(C)CC(=O)O)cccc2c1C(F)(F)F [TOLRESTAT] | Activity (Rattus norvegicus [5]): Active; Activity (Rattus norvegicus [6]): Active; Activity (Rattus norvegicus [15]): Active; Activity (Rattus norvegicus [7]): Active; Activity (Rattus norvegicus [16]): Active; Activity (Rattus norvegicus [8]): Active; Activity (Rattus norvegicus [10]): Active; Activity (Rattus norvegicus [11]): Active; Activity (Rattus norvegicus [12]): Active; Activity (Rattus norvegicus [13]): Active; Activity (Rattus norvegicus [14]): Active |
| 300 | > 10 | O=C(O)Cc1nc(Cc2cccc([N+](=O)[O-])c2)no1 |  |
